Measured values taken from ChEMBL document CHEMBL1139681, “Discovery of orally active butyrolactam 11beta-HSD1 inhibitors” (Bioorg Med Chem Lett, 2006).

How the values were obtained:
[1] = biological target: T1, 11-beta-hydroxysteroid dehydrogenase type 2 (Mus musculus, UniProt P51661); experiment: Inhibition of mouse 11beta-HSD2
T1 sequence (P51661 whole entry): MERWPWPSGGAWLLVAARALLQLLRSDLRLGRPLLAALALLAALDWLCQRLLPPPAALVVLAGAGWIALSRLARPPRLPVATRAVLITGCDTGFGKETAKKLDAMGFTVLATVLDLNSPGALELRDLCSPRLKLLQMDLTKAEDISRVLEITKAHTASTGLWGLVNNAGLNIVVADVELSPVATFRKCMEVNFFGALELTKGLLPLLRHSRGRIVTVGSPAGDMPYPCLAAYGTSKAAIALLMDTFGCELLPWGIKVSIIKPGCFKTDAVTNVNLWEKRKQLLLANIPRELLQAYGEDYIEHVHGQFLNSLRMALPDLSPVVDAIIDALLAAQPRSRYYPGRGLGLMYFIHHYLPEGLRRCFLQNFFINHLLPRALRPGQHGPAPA

[2] = biological target: T2, 11-beta-hydroxysteroid dehydrogenase 1 (Homo sapiens, UniProt P28845); experiment: Inhibition of human 11beta-HSD1
[3] = biological target: T3, 11-beta-hydroxysteroid dehydrogenase type 2 (Homo sapiens, UniProt P80365); experiment: Inhibition of human 11beta-HSD2
T3 sequence (P80365 whole entry): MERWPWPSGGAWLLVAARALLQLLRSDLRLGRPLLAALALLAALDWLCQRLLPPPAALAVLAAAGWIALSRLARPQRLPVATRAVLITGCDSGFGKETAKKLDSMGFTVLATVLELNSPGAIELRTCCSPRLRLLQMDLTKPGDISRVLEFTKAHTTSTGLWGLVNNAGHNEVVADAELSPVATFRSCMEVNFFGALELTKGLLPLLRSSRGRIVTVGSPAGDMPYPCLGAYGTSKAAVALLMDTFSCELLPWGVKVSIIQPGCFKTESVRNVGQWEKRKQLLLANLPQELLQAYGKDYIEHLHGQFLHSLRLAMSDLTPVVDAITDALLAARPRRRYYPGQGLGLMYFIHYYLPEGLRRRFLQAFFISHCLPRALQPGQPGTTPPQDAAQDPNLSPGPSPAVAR

[4] = biological target: 11-beta-hydroxysteroid dehydrogenase 1 (Mus musculus, UniProt P50172); experiment: Inhibition of mouse 11beta-HSD1
[5] = biological target: T2, 11-beta-hydroxysteroid dehydrogenase 1; experiment: Inhibition of human 11beta-HSD1 expressed in HEK293 cells; type: cell-based
[6] = Stability in mouse liver microsomes after 30 min; type: ADME, Microsome; conditions: for remaining at 0.5 h: liver microsomes, read-out: Stability
Summary of the method: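 Percent parent remaining after a 30-min incubation with mouse liver microsomes.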

[7] = biological target: 11-beta-hydroxysteroid dehydrogenase 1 (Mus musculus) (UniProt P50172); experiment: Inhibition of DIO mouse epididymal fat pad 11beta-HSD1 at 30 mg/kg, po after 7 hrs; type: organism-based; design: dose 30 mg/kg
Summary of the method: (§1)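 DIO mice given a single 30 mpk dose; 11β-HSD1 inhibition in liver and fat measured ex vivo at 1, 7 and 16 h post-dose.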

[8] = biological target: 11-beta-hydroxysteroid dehydrogenase 1 (Mus musculus) (UniProt P50172); experiment: Inhibition of DIO mouse liver 11beta-HSD1at 30 mg/kg, po after 16 hrs; type: organism-based; design: dose 30 mg/kg; conditions: at 30 mg/kg; summary of the method: as §1
Mus musculus [9] = experiment: Lowering of plasma glucose level in DIO C57BL/6J mouse at 30 mg/kg, po after 4 hr fasting; type: functional
Summary of the method: (§2)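 Male C57BL/6J mice (5–6 weeks at purchase) made obese on high-fat diet, group-housed, 12 h light/dark cycle. Conditioned to oral gavage beforehand; assigned to groups of equal mean body weight. Dosed po bid (08:00, 15:00) in 1% Tween 80 in water, 4 ml/kg, for 14 days; lean and high-fat vehicle controls. Plasma analytes measured after 4 h fast; Dunnett's test.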

[10] = Plasma clearance in mouse at 5 mg/kg, iv and 10 mg/kg, po; type: ADME, organism-based
Summary of the method: (§3)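 Mouse PK; parameters derived from iv dosing at 5 mg/kg and oral (po) dosing at 10 mg/kg.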

[11] = biological target: 11-beta-hydroxysteroid dehydrogenase 1 (Mus musculus) (UniProt P50172); experiment: Inhibition of DIO mouse liver 11beta-HSD1at 30 mg/kg, po after 1 hr; type: organism-based; design: dose 30 mg/kg; conditions: at 30 mg/kg; summary of the method: as §1
[12] = biological target: 11-beta-hydroxysteroid dehydrogenase 1 (Mus musculus) (UniProt P50172); experiment: Inhibition of DIO mouse epididymal fat pad 11beta-HSD1 at 30 mg/kg, po after 16 hrs; type: organism-based; design: dose 30 mg/kg; summary of the method: as §1
[13] = Bioavailability in mouse at 5 mg/kg, iv and 10 mg/kg, po; type: ADME, organism-based; conditions: in vivo; summary of the method: as §3
Mus musculus [14] = experiment: Lowering of plasma insulin level in DIO C57BL/6J mouse at 30 mg/kg, po after 4hrs fasting; type: functional; summary of the method: as §2
Mus musculus [15] = experiment: Effect on body weight in DIO C57BL/6J mouse at 30 mg/kg, po; type: functional; summary of the method: as §2
[16] = Half life in mouse at 5 mg/kg, iv and 10 mg/kg, po; type: ADME, organism-based; conditions: in vivo; summary of the method: as §3
[17] = biological target: 11-beta-hydroxysteroid dehydrogenase 1 (Mus musculus) (UniProt P50172); experiment: Inhibition of DIO mouse liver 11beta-HSD1at 30 mg/kg, po after 7 hrs; type: organism-based; design: dose 30 mg/kg; conditions: at 30 mg/kg; summary of the method: as §1
Mus musculus [18] = experiment: Effect on plasma triglyceride level in DIO C57BL/6J mouse at 30 mg/kg, po after 4 hr fasting; type: functional; summary of the method: as §2
[19] = biological target: 11-beta-hydroxysteroid dehydrogenase 1 (Mus musculus) (UniProt P50172); experiment: Inhibition of DIO mouse epididymal fat pad 11beta-HSD1 at 30 mg/kg, po after 1 hr; type: organism-based; design: dose 30 mg/kg; summary of the method: as §1
Mus musculus [20] = experiment: Lowering of plasma glucose level in DIO C57BL/6J mouse at 5 mg/kg, po after 4 hr fasting; type: functional; summary of the method: as §2
Mus musculus [21] = experiment: Lowering of plasma insulin level in DIO C57BL/6J mouse at 5 mg/kg, po after 4 hr fasting; type: functional; summary of the method: as §2
Mus musculus [22] = experiment: Effect on body weight in DIO C57BL/6J mouse at 5 mg/kg, po; type: functional; summary of the method: as §2
Mus musculus [23] = experiment: Effect on plasma triglyceride level in DIO C57BL/6J mouse at 5 mg/kg, po after 4hrs fasting; type: functional; summary of the method: as §2

Sequence of 11-beta-hydroxysteroid dehydrogenase 1 (Mus musculus) (P50172 whole entry, looked up): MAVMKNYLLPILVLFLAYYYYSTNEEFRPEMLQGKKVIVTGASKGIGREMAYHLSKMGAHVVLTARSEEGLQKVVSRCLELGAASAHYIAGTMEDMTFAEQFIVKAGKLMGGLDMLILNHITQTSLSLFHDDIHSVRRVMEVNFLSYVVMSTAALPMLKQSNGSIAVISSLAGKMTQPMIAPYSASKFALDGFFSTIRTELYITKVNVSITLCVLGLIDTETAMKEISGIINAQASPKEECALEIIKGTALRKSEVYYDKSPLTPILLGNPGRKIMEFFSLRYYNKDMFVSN
Sequence of 11-beta-hydroxysteroid dehydrogenase 1 (Mus musculus, UniProt P50172) (P50172 whole entry): as the sequence (P50172 whole entry, looked up) above
T2 sequence (P28845 whole entry): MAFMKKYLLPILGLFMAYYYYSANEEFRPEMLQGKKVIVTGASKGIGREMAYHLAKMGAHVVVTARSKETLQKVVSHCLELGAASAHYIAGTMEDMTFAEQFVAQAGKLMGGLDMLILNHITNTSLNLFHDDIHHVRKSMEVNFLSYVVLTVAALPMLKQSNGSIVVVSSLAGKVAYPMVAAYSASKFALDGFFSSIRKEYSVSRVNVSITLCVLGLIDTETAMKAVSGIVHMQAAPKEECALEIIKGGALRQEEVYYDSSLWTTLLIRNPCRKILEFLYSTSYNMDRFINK

SMILES	IC50 [1]	IC50 [2]	IC50 [3]	IC50 [4]	IC50 [5]	remaining at 0.5 h [6]	other results
CC1(C)C(=O)N([C@H]2C3CC4CC2C[C@](C(N)=O)(C4)C3)CC1COc1ccc(-n2cncn2)cc1 (some centres undefined)	8000 nM	41 nM	1600 nM	32 nM	43 nM		
CC1(C)C(=O)N(C2CCCCCC2)CC1COc1ccc(C#N)cn1 (centres undefined)	100000 nM			62 nM			
CC1(C)C(=O)N(C23CCC(C(N)=O)(CC2)CC3)CC1COc1ccc(C#N)cn1 (centres undefined)	100000 nM			10 nM		91%	
CC1(C)C(=O)N([C@H]2C3CC4CC2C[C@](C(N)=O)(C4)C3)CC1COc1ccc(C#N)cn1 (some centres undefined)	10000 nM			2 nM		97%	inhibition [7]: 71%; inhibition [8]: 67%; Activity (Mus musculus [9]): 164.7 mg/dL; clearance [10]: 33.3 mL/min/kg; inhibition [11]: 99%; inhibition [12]: 46%; bioavailability [13]: 76.6%; Activity (Mus musculus [14]): 1.31 ng/mL; Activity (Mus musculus [15]): 40.7 g; half-life [16]: 1.3 h; inhibition [17]: 94%; Activity (Mus musculus [18]): 33.3 mg/dL
CC1(C)C(=O)N([C@H]2C3CC4CC2C[C@](C(=N)NO)(C4)C3)CC1COc1ccc(C(F)(F)F)cn1 (some centres undefined)	60000 nM			14 nM		67%	
CC1(C)C(=O)N([C@H]2C3CCCC2C[C@@H](C(N)=O)C3)CC1COc1ccc(C#N)cn1 (stereo in doubt; 31) [listing 1 of 2 here]							inhibition [7]: 30%; inhibition [8]: 14%; inhibition [11]: 73%; inhibition [12]: 17%; inhibition [19]: 68%; inhibition [17]: 33%
CC1(C)C(=O)N([C@H]2C3CCCC2C[C@@H](C(N)=O)C3)CC1COc1ccc(C#N)cn1 (stereo in doubt; 31) [listing 2 of 2 here]	> 50000 nM	7 nM	15000 nM	3 nM	39 nM		clearance [10]: 23.3 mL/min/kg; Stability ([6]; microsomes, 0.5 h): 88%; bioavailability [13]: 63.9%; half-life [16]: 1.3 h
O=C1C(Cc2ccccc2)CCN1C1C2CC3CC(C2)CC1C3 (centres undefined)		64 nM	> 10000 nM				
CC#C[C@]1(O)CC[C@H]2[C@@H]3CCC4=CC(=O)CCC4=C3[C@@H](c3ccc(N(C)C)cc3)C[C@@]21C [MIFEPRISTONE]							Activity (Mus musculus [9]): 147.5 mg/dL; Activity (Mus musculus [14]): 1.5 ng/mL; Activity (Mus musculus [15]): 39.5 g; Activity (Mus musculus [18]): 43.2 mg/dL
CCOC(=O)[C@H]1[C@@H]2CCC(N3CC(COc4ccc(C#N)cn4)C(C)(C)C3=O)CC[C@@H]21 (some centres undefined)	> 100000 nM		> 30000 nM		518 nM		Ki [2]: 50 nM; Ki [4]: 260 nM
CN(CCOc1ccc(CC2SC(=O)NC2=O)cc1)c1ccccn1 (centres undefined) [ROSIGLITAZONE]							Activity (Mus musculus [20]): 143.4 mg/dL; Activity (Mus musculus [21]): 0.97 ng/mL; Activity (Mus musculus [22]): 41.6 g; Activity (Mus musculus [23]): 50.8 mg/dL
CC1(C)C(=O)N([C@H]2C3CC4CC2C[C@](C(=N)N)(C4)C3)CC1COc1ccc(C(F)(F)F)cn1 (some centres undefined)	> 100000 nM			110 nM		100%	
CC1(C)C(=O)N([C@H]2C3CC4CC2C[C@](C(N)=O)(C4)C3)CC1COc1ccc(-n2ccnc2)cc1 (some centres undefined)	14000 nM	76 nM	1800 nM	41 nM	28 nM	28%	
CC1(C)C(=O)N([C@H]2C3CC4CC2C[C@](c2nnn[nH]2)(C4)C3)CC1COc1ccc(C(F)(F)F)cn1 (some centres undefined)	1600 nM	310 nM	630 nM	430 nM	230 nM		
N#Cc1ccc(OCC2CC(=O)N(C3CCCCCC3)C2)nc1 (centres undefined)				10000 nM			
C[C@H]1C(=O)N(C2CCCCCC2)C[C@@H]1COc1ccc(C#N)cn1				75 nM			
O=C1C(Cc2ccccc2)CCN1C1CCCCC1 (centres undefined)		107 nM	> 10000 nM				
CC1(C)C(=O)N([C@H]2C3CCCC2C[C@H](C(N)=O)C3)CC1COc1ccc(C#N)cn1 (some centres undefined)	> 100000 nM		> 100000 nM		510 nM	12%	Ki [2]: 29 nM; Ki [4]: 17 nM
CC1(C)C(=O)N(C2CCCN(C(N)=O)CC2)CC1COc1ccc(C#N)cn1 (centres undefined)							Ki [2]: 190 nM; Ki [4]: 250 nM
O=C1C(Cc2ccccc2)CCN1[C@H]1C2CC3CC1C[C@](O)(C3)C2 (some centres undefined)		832 nM	> 10000 nM				
NC(=O)[C@]12CC3CC(C1)[C@@H](N1CCC(Cc4ccccc4)C1=O)C(C3)C2 (some centres undefined)		35 nM	> 30000 nM				
CC1(C)C(=O)N([C@H]2C3CCCC2C[C@@H](C(N)=O)C3)CC1COc1ccc(C#N)cn1 (stereo in doubt; 32)	100000 nM	5 nM	22000 nM	9 nM	46 nM	92%	
